Converted amounts (≈) assume the structure as drawn.
How the values were obtained:
[1] = Stability of the compound in MeCN under room temperature by 1H NMR-spectroscopic analysis; assay type: physicochemical
Staphylococcus aureus = experiment: Antibacterial activity against Staphylococcus aureus measured after 24 hrs; assay type: functional
Procedure, shortened: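 Broth microdilution in TSB. Overnight 37 °C culture from a single colony, washed twice by centrifugation/resuspension in TSB, set to OD600 0.1 (10⁸ CFU/mL), then diluted to 10⁵ CFU/mL. Bacteria added 3:1 to serially diluted compound (DMSO stock diluted in water). Incubated 37 °C, 24 h; OD600 read. MIC = lowest concentration giving OD like the no-bacteria control. Triplicate, three independent experiments.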

[2] = Stability of the compound in toluene under room temperature by 1H NMR-spectroscopic analysis; assay type: physicochemical
[3] = Stability of the compound in MeCN under intense heating condition by 1H NMR-spectroscopic analysis; assay type: physicochemical
[4] = Drug metabolism in DMSO-d6 assessed as isorottlerin formation measured after 2 months at room temperature by RP-HPLC analysis
[5] = Stability of the compound in CHCl3 under intense heating condition by 1H NMR-spectroscopic analysis; assay type: physicochemical
[6] = Stability of the compound in acetone under room temperature by 1H NMR-spectroscopic analysis; assay type: physicochemical
[7] = Drug metabolism in DMSO-d6 assessed as isorottlerin formation measured after 2 months at room temperature by HSQC analysis
[8] = Stability of the compound in toluene under intense heating condition by 1H NMR-spectroscopic analysis; assay type: physicochemical
[9] = Drug metabolism in DMSO-d6 assessed as 6-(3-Acetyl-2,4,6-trihydroxy-5-methylbenzyl)-5-hydroxy-2,2-dimethyl-8-phenyl-8,9-dihydro-2H,10H-pyrano[2,3-f]-chromen-10-one formation measured after 2 months at room temperature by HSQC analysis
[10] = Stability of the compound in DMSO-d6 measured after 2 months at room temperature by 1H NMR-spectroscopic analysis; assay type: physicochemical; conditions: 1461 h
[11] = Stability of the compound in acetone under intense heating condition by 1H NMR-spectroscopic analysis; assay type: physicochemical
[12] = Drug metabolism in DMSO-d6 assessed as 6-(3-Acetyl-2,4,6-trihydroxy-5-methylbenzyl)-5-hydroxy-2,2-dimethyl-8-phenyl-8,9-dihydro-2H,10H-pyrano[2,3-f]-chromen-10-one formation measured after 2 hrs at 100 degC by 1H NMR analysis
[13] = Stability of the compound in CHCl3 under room temperature by 1H NMR-spectroscopic analysis; assay type: physicochemical
[14] = Drug metabolism in DMSO-d6 assessed as isorottlerin formation measured after 2 hrs at 100 degC by 1H NMR analysis
[15] = Drug metabolism in DMSO-d6 assessed as 6-(3-Acetyl-2,4,6-trihydroxy-5-methylbenzyl)-5-hydroxy-2,2-dimethyl-8-phenyl-8,9-dihydro-2H,10H-pyrano[2,3-f]-chromen-10-one formation measured after 2 months at room temperature by RP-HPLC analysis

For CC(=O)c1c(O)c(C)c(O)c(Cc2c(O)c3c(c(C(=O)/C=C/c4ccccc4)c2O)OC(C)(C)C=C3)c1O [ROTTLERIN], the Stability [1] was “Stable”, the MIC (Staphylococcus aureus) was 2 µM (≈ 1.03 µg/mL) and the Stability [2] was “Stable”. The Stability [3] was “Stable”, the Drug metabolism [4] was 20% and the Stability [5] was “Stable”. The Stability [6] was “Stable”, the Drug metabolism [7] was “Metabolite detected” and the Stability [8] was “Stable”. For the same compound, the Drug metabolism [9] was “Metabolite detected”, the Stability [10] was “Unstable” and the Stability [11] was “Stable”. For the same compound, the Drug metabolism [12] was “Metabolite detected”, the Stability [13] was “Stable” and the Drug metabolism [14] was “Metabolite detected”. For the same compound, the Drug metabolism [15] was 2%.

Compound CC(=O)c1c(O)cc(O)c(Cc2c(O)c3c(c(C(=O)/C=C/c4ccccc4)c2O)OC(C)(C)C=C3)c1O has an MIC (Staphylococcus aureus) of 7.8 µM (≈ 3.92 µg/mL).

CC(=O)C1=C(O)C(C)(CC=C(C)C)C(O)=C(Cc2c(O)c(CC=C(C)C)c(O)c(C(C)=O)c2O)C1=O (stereo unspecified) [DRUMMONDIN F] showed an MIC (Staphylococcus aureus) of 0.78 µM (≈ 0.389 µg/mL).

Work on GENTAMICIN yielded an MIC (Staphylococcus aureus) of 2 µM.

Compound CC1(C)C=Cc2c(O)c(Cc3c(O)cc(O)cc3O)c(O)c(C(=O)/C=C/c3ccccc3)c2O1 has an MIC (Staphylococcus aureus) of 15.6 µM (≈ 7.18 µg/mL).

With CC(=O)c1c(O)c(C)c(O)c(Cc2c3c(c(O)c4c2OC(c2ccccc2)CC4=O)C=CC(C)(C)O3)c1O (stereo unspecified) the MIC (Staphylococcus aureus) was over 125 µM.

With CCC(=O)C1=C(O)C(C)(C)C(O)=C(Cc2c(O)c3c(c(C(C)=O)c2O)OC(C)(C)C=C3)C1=O [DRUMMONDIN B] the MIC (Staphylococcus aureus) was 3.12 µM (≈ 1.42 µg/mL).

Work on Cc1cc(O)cc(O)c1Cc1c(O)c2c(c(C(=O)/C=C/c3ccccc3)c1O)OC(C)(C)C=C2 yielded an MIC (Staphylococcus aureus) of 7.8 µM (≈ 3.58 µg/mL).

Compound CC(=O)c1c(O)c(C)c(O)c(Cc2c(O)c3c(c4c2OC(c2ccccc2)CC4=O)OC(C)(C)C=C3)c1O (stereo unspecified) has an MIC (Staphylococcus aureus) of over 125 µM.

With CC(=O)C1=C(O)C(C)(C)C(O)=C(Cc2c(O)c3c(c(C(C)=O)c2O)OC(C)(C)C=C3)C1=O [DRUMMONDIN C] the MIC (Staphylococcus aureus) was 3.12 µM (≈ 1.38 µg/mL).

In the case of CCC(=O)C1=C(O)C(C)(C)C(O)=C(Cc2c(O)c3c(c(C(=O)CC)c2O)OC(C)(C)C=C3)C1=O [DRUMMONDIN A], the MIC (Staphylococcus aureus) is reported as 1.56 µM (≈ 0.734 µg/mL).
